Laboratory results published in ChEMBL document CHEMBL4699441, “Identification and Preclinical Evaluation of the Bicyclic Pyrimidine γ-Secretase Modulator BMS-932481” (ACS Med Chem Lett, 2019).
pEC50, pIC50: −log10 of the molar value. In brackets after ≈: the same amount, converted by molar mass. Activity calls are given as the source filed them. No cut-off for these calls is given here.

Experiments:
[1] = Toxicity in Beagle dog assessed as changes in bilirubin level at 300 mg/kg, po; format: organism-based, Canis lupus familiaris; conditions: in vivo
How it was run: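 Dogs given a single acute oral dose of 300 mg/kg; bilirubin and other clinical pathology assessed; Cmax and AUC measured.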

[2] = tested on: Brain; assay: Antialzheimer activity in rat brain assessed as reduction in amyloid beta (1 to 42) AUC at 10 mg/kg measured after 24 hrs relative to control; format: functional; parameters: scale not given: the % may be the effect or the level left
How it was run: (§1)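 Rats dosed orally; brain Aβ1-42 followed over 24 h, and the reduction in brain Aβ1-42 AUC integrated over 0–24 h was fitted to an indirect response PK/PD model.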

[3] = Oral bioavailability in Beagle dog at 1 mg/kg dosed as nano suspension measured up to 24 hrs by LC-MS/MS analysis; format: ADME, organism-based, Canis lupus familiaris; conditions: in vivo
How it was run: (§2)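 Oral dosing as a nanosuspension in Sprague–Dawley rat, male Beagle dog and male cynomolgus monkey; dogs pretreated with pentagastrin.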

[4] = Cardiotoxicity in unconscious telemeterized rabbit assessed as change in QTcf time at 3 mg/kg; format: toxicity, organism-based, Oryctolagus cuniculus; conditions: in vivo
[5] = AUC in Beagle dog at 300 mg/kg, po measured up to 24 hrs by LC-MS/MS analysis; format: ADME, organism-based, Canis lupus familiaris; parameters: route oral, dose 300 mg/kg, time >=24; conditions: in vivo
How it was run: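 Dogs given an acute single oral dose of 300 mg/kg; plasma Cmax and AUC measured alongside bilirubin and other clinical pathology assessments.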

[6] = AUC (0 to 24 hrs) in Harlan Sprague-Dawley rat incubated for 24 hrs by LC-MS/MS analysis; format: ADME; parameters: time 24 hrs; conditions: in vivo
[7] = Toxicity in rat assessed as change in notch related goblet cell metaplasia in the duodenum at 100 mg/kg, po administered for 2 week; format: organism-based; conditions: in vivo, 336 h, time 2 weeks
[8] = Reduction in amyloid beta (1 to 42) secretion in brain in triple transgenic LaFerla mouse at 30 mg/kg, po measured after 3 hrs relative to control; format: functional
How it was run: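 Triple transgenic LaFerla mice (APP Swedish, MAPT P301L, PSEN1 M146V) given 30 mg/kg po; brain Aβ1-42 measured 3 h postdose; n = 3.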

[9] = biological target: T1, Cytochrome P450 3A4 (Homo sapiens, UniProt P08684); assay: Time dependent inhibition of CYP3A4 in human liver microsomes assessed as inactivation constant; format: ADME
T1 sequence (P08684 whole entry): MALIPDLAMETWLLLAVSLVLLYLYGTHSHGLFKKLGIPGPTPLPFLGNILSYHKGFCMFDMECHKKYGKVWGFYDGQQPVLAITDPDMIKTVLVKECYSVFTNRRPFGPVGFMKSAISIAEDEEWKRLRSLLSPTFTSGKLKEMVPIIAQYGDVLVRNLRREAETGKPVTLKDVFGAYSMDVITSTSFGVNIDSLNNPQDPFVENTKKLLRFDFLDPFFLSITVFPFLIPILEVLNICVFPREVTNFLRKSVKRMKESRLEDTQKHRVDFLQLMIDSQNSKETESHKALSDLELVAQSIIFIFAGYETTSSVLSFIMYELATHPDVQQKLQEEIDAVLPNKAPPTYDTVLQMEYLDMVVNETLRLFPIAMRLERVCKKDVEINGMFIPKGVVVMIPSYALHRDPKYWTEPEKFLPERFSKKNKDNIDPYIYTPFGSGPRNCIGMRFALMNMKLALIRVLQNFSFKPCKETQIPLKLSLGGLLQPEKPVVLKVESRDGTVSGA

[10] = Plasma concentration in Harlan Sprague-Dawley rat at 10 mg/kg, po measured after 5 hrs; format: ADME, organism-based
[11] = Oral bioavailability in Sprague-Dawley rat at 2 mg/kg dosed as nano suspension measured up to 24 hrs by LC-MS/MS analysis; format: ADME, organism-based; conditions: in vivo; how it was run: as §2
[12] = Inhibition of amyloid beta (1 to 42) secretion in human H4 cells overexpressing APP incubated for overnight by HTRF analysis; format: functional, cell-based
[13] = Half life in Beagle dog at 1 mg/kg, iv measured up to 24 hrs by LC-MS/MS analysis; format: ADME, organism-based, Canis lupus familiaris; conditions: in vivo
How it was run: (§3)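 Male Beagle dogs and male cynomolgus monkeys, 1 mg/kg by 5 min iv infusion in 9:1 PEG:EtOH, n=3.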

[14] = Induction of CYP3A4 mRNA expression in human hepatocytes at 1 uM relative to control; format: ADME, cell-based, Hepatocyte
[15] = Half life in cynomolgus monkey at 1 mg/kg, iv measured up to 24 hrs by LC-MS/MS analysis; format: ADME, organism-based, Macaca fascicularis; conditions: in vivo; how it was run: as §3
[16] = Hemodynamic activity in unconscious telemeterized rabbit assessed as increase in blood pressure at >= 10 mg/kg; format: ADME, organism-based, Oryctolagus cuniculus; conditions: in vivo
[17] = biological target: Cytochrome P450 2D6 (Homo sapiens, UniProt P10635); assay: Inhibition of CYP2D6 in human liver microsomes; format: ADME
Sequence of Cytochrome P450 2D6 (P10635 whole entry): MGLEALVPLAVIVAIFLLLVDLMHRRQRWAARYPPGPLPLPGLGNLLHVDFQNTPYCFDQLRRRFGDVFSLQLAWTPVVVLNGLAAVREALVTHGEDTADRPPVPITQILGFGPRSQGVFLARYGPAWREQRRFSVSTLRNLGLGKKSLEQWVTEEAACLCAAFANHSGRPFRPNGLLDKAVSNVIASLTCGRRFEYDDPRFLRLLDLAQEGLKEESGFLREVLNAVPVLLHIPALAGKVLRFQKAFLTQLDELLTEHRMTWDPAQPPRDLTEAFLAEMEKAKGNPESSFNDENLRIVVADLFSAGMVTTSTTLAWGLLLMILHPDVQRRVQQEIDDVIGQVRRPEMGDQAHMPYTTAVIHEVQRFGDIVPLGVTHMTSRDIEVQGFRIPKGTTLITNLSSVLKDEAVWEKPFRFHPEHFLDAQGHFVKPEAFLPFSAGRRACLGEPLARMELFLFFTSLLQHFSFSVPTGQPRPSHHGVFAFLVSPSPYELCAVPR

[18] = Fraction unbound in Beagle dog plasma measured after 24 hrs by LC-MS/MS analysis; format: ADME, cell-free, Canis lupus familiaris
[19] = biological target: T2, Cytochrome P450 2C8 (Homo sapiens, UniProt P10632); assay: Inhibition of CYP2C8 in human liver microsomes; format: ADME
T2 sequence (P10632 whole entry): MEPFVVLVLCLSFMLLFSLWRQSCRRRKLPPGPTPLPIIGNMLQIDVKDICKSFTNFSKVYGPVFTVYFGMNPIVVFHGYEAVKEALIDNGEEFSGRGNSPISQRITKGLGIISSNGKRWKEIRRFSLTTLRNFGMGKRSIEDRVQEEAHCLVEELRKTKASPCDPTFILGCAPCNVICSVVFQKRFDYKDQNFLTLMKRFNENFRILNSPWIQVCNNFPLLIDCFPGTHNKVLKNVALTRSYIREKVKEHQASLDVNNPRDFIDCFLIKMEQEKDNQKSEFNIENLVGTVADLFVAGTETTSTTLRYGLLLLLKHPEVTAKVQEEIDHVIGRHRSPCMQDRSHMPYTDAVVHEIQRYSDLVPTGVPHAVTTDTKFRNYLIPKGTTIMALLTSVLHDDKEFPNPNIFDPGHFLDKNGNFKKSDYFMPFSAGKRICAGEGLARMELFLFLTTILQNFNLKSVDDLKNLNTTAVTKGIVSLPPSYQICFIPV

[20] = tested on: Brain; assay: Antialzheimer activity in rat brain assessed as reduction in amyloid beta (1 to 42) AUC at 3 mg/kg measured after 24 hrs relative to control; format: functional; parameters: scale not given: the % may be the effect or the level left; how it was run: as §1
[21] = biological target: Gamma-secretase (Homo sapiens) (UniProt Q96BI3+Q9NZ42+Q8WW43+P49768+Q92542+P49810); assay: Modulation of gamma-secretase in human H4 cells overexpressing APP incubated assessed as increase in amyloid beta (1 to 38) secretion for 24 hrs by MALDI-TOF mass spectrometric analysis; format: cell-based; conditions: filed as modulator
How it was run: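 H4-APPsw cells treated with compound; secreted Aβ species quantified by mass spectrometry; total Aβ1-x checked by ELISA up to 10 μM.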

[22] = Aqueous solubility of the compound at pH 1; format: physicochemical; conditions: buffer
[23] = Octanol/water partition coefficient, logD of the compound at pH 7.4 by shake flask method; format: physicochemical
[24] = biological target: T3, Nuclear receptor subfamily 1 group I member 2 (Homo sapiens, UniProt O75469); assay: Transactivation of PXR (unknown origin) assessed as CYP450 induction; format: ADME
T3 sequence (O75469 whole entry): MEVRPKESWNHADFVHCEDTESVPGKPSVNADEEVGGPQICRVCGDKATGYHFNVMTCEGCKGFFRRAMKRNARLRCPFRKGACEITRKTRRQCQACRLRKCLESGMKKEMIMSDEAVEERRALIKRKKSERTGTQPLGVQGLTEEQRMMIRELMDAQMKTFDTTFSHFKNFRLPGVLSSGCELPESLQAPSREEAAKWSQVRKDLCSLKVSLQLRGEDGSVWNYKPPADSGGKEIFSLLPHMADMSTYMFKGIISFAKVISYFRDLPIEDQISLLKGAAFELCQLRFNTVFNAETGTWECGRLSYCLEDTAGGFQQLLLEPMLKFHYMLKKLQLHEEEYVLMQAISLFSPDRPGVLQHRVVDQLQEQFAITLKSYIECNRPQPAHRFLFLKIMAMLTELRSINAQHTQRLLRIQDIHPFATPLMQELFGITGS

[25] = Metabolic stability in Beagle dog assessed as half life incubated for 24 hrs by LC-MS/MS analysis; format: ADME, Canis lupus familiaris
[26] = biological target: T1, Cytochrome P450 3A4; assay: Inhibition of CYP3A4 in human liver microsomes measured after 30 mins; format: ADME
[27] = Inhibition of amyloid beta (x to 42) secretion in human H4 cells overexpressing APP incubated for overnight by HTRF analysis; format: functional, cell-based

For `CNc1nc(Nc2ccc(-n3cnc(C)n3)c(OC)c2)nc2c1CC[C@H]2c1ccc(F)cc1`, the Activity [1] was “Non-Toxic”, the Activity [2] was 66% and the F [3] was 85%. For the same compound, the Activity [4] was “Non-Toxic”, the AUC [5] was 180 µM·h and the AUC(0-t) at 24 h [6] was 4 µM·h. The Activity [7] was “Non-Toxic”, the inhibition in vivo at 30 mg/kg [8] was 81% and the Kinact [9] was 0.47 min⁻¹. The concentration at 5 h [10] was 1400 nM, the F [11] was 98% and the pIC50 [12] was 8.18. The t1/2 [13] was 8.7 h, the Activity [14] was 16% and the t1/2 [15] was 2.9 h. For the same compound, the Activity [16] was “Non-Toxic”, the pIC50 [17] was 4.74 and the Fu [18] was 0.8%. The pIC50 [19] was 5.35, the Activity [20] was 45% and the inhibition [21] was “Active”. For the same compound, the solubility [22] was 19 µg/mL (≈ 42.6 µM), the logD [23] was 4.34 and the pEC50 [24] was less than 5.57. It also gave a t1/2 [25] of 0.45 h, a pIC50 [26] of 6.70 and a pIC50 [27] of 8.26.
